Screening results from PubChem BioAssay.
A selection: hits, their analogues and other compounds. The true share with any hit is near 4.6%.
OX1R antag-1: antagonists of human orexin 1 receptor (OX1R). O43613. OX1R-expressing cells, FRET antagonist read-out. inhibition, % at 6.6 µM. 330,000 tested, 1.8% active. AID 485270; in the data active = inhibition mostly above about 38%, no sharp cut-off; inactive = mostly below about 40%;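 also: 0% = agonist challenge alone and 100% = reference antagonist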
Target sequence (O43613 whole entry, looked up): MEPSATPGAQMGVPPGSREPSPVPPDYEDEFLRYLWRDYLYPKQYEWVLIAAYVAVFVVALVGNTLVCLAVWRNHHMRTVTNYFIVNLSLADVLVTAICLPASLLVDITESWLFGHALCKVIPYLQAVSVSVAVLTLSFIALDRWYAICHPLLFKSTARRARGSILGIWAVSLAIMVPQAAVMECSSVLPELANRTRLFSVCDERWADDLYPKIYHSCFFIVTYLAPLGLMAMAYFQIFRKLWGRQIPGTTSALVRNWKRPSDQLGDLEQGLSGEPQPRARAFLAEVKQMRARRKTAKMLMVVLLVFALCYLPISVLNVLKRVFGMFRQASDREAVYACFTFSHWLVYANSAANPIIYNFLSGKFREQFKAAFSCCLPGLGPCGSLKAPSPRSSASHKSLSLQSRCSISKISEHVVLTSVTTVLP
TAAR1 antag: antagonists of human TAAR1 | Q96RJ0 | CHO RD-HGA16 TAAR1, Fluo-8 calcium fluorescence, antagonist | 360,000 tested, 1.5% active | inhibition, % at 3 µM;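 active = inhibition above a per-plate cutoff, the mean inhibition of test compounds on that plate plus 3 SD, cut at about 49% in these data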;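 also: 0% = DMSO plus EC80 beta-PEA response and 100% = DMSO alone without agonist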
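Material: CHO RD-HGA16 cells bearing hTAAR1; compound dosing: one-point dosing, 3 µM nominal final; schedule: dye loading 75 min at 37 °C, then 30 min room temperature; measured by: calcium fluorescence with Fluo-8; control set: vehicle and agonist controls; replication: n of 1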
TAAR1 agonist: agonists of human TAAR1; CHO RD-HGA16 TAAR1, Fluo-8 calcium fluorescence; vehicle wells 0%, saturating PEA agonist 100%; Q96RJ0; AID 624467; 360,000 tested, 0.99% active; activation, % at 3 µM;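 active = activation above the mean activation of all test compounds in the run plus 3 SD, cut at about 38% in these data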
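Test system: RD-HGA16 (CHO) cells co-expressing Gα16 and hTAAR1 / Benchmarks: DMSO vehicle as 0%, PEA at EC100 as 100% / Repeats: no replicates (n 1) / Measure: % activation from peak over basal fluorescence ratio, DMSO-to-PEA scaled / Timing: 17-24 h plating, Fluo-8 75 min 37 °C, 30 min RT / Technique: kinetic Fluo-8 calcium fluorescence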
CHO parental Ca: counter-screen: ATP calcium response change in parental CHO cells; AID 463079; 330,000 tested, 0.63% active; inhibition, % at 5.6 µM; parental CHO-K1, ATP-induced calcium, Fluo-8 fluorescence;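 active = inhibition above that plate's mean sample inhibition plus 3 SD, cut at about 26% in these data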;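 also: 0% = ATP-challenged DMSO wells and 100% = DMSO wells without ATP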
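Assay system: parental CHO cells; Read-out basis: percent inhibition of ATP-evoked calcium rise, normalized to controls; Benchmarks: ATP and no-ATP DMSO wells; Compound dosing: single nominal dose of 5.6 µM per compound; Signal: Fluo-8 calcium dye fluorescence; Also added: ATP as calcium-mobilizing challenge; Repeats: singlicate.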
GPR7 antagonist: blocks human GPR7 receptor signaling; inhibition, % at 4.4 µM; AID 1861; GPR7-expressing cells, fluorescence antagonist assay; 290,000 tested, 1.1% active; in the data active = inhibition above about 16%, passing the limit was not always enough;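 also: cells stimulated with the agonist NPW; 0% = agonist with vehicle and 100% = vehicle without agonist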
Target sequence (P48145 whole entry, looked up): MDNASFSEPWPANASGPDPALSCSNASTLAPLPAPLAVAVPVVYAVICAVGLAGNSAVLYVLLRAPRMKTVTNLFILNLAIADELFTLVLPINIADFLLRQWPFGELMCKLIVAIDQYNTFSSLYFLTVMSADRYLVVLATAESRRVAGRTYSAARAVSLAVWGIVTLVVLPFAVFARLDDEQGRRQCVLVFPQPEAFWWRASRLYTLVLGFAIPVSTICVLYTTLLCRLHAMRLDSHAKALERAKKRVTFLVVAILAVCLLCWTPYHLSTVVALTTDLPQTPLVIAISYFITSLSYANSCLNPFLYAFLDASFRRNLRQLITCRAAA
OX1R antag-2: blocks the human orexin 1 receptor; O43613; CHO/OX1R cells, Fluo-8 calcium fluorescence, orexin A; inhibition, % at 5 µM; 330,000 tested, 0.43% active; AID 434989;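 active = inhibition above its plate's threshold, mean inhibition of all tested compounds on the plate plus 3 SD, cut at about 37% in these data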;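 also: 0% = orexin A challenge wells and 100% = SB-334867-A antagonist wells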
* marks the source's active call; other numbers are inactive results; nt = not tested or not shown.

SMILES | OX1R antag-1 | TAAR1 antag | TAAR1 agonist | CHO parental Ca | GPR7 antagonist | OX1R antag-2
O=C(NC(=S)NNC(=O)c1ccccc1O)c1ccc([N+](=O)[O-])cc1 | 17.3 | 21.1 | 44.1* | -0.6 | -8.1 | -15.2
O=C(Nc1nc(-c2ccccc2)cs1)C1CCCO1 (centres undefined) | 8.4 | -0.9 | 10.0 | -6.1 | 12.1 | -17.2
CCOC(=O)c1c(C)n(C)c2ccc(OC(=O)c3ccoc3)cc12 | 1.3 | -25.7 | 0.8 | -6.8 | 15.6* | -11.6
Cc1ccc(N2CC(C(=O)N3CCC(C(=O)NC(C)(C)C)CC3)CC2=O)cc1 (centres undefined) | 15.2 | -24.5 | 1.7 | 5.2 | -7.1 | -9.1
COC(=O)c1ccc(CSc2nnc(-c3ccncc3)n2Cc2ccccc2)o1 | 6.2 | -4.5 | 4.3 | -10.0 | -13.8 | -20.4
Cc1cc(Cl)nc(Cl)c1C(=O)NCc1ccc(Cl)cc1 | 0.4 | -5.1 | -0.8 | -5.7 | -12.0 | -12.9
O=C1C2CC=C(Cl)CC2C(=O)N1CCCCCCN1C(=O)C2CC=C(Cl)CC2C1=O (centres undefined) | 23.7 | 21.6 | 40.6* | -12.1 | 13.7 | 0.8
O=[N+]([O-])C1=CC=C2C(=NC3(CCCCC3)N2O)C1=NC1CCCCC1 | -2.5 | -36.0 | 0.7 | 2.3 | -7.7 | -8.9
CC(=O)N[C@@H](Cc1c[nH]c2ccccc12)C(=O)OCC(=O)Nc1ccc(Cl)c(S(=O)(=O)N(C)C)c1 | 54.4* | 19.2 | 11.3 | 4.6 | 9.5 | 23.4
COc1cc(=O)n(C)c2ccccc12 | 0.9 | -20.9 | 3.4 | 10.6 | 3.8 | -5.6
C[C@H](CCC(=O)OCc1cn(CC(=O)c2ccc(O)cc2)nn1)C1CC[C@H]2[C@@H]3CC[C@@H]4C[C@H](O)CC[C@]4(C)[C@H]3C[C@H](O)[C@]12C (some centres undefined) | nt | 53.5* | 10.8 | nt | nt | nt
CN(C)c1ccc(C(CNS(=O)(=O)c2ccc([N+](=O)[O-])cc2)N2CCCC2)cc1 (centres undefined) | 71.0* | 1.3 | 1.9 | -14.6 | nt | -31.7
O=C(COc1ccccc1)NNC(=S)NC(=O)c1ccc(Cl)cc1Cl | -2.3 | nt | nt | -12.2 | -3.2 | -21.6
CCCOc1ccc(N2C(=O)CC(N3CCN(c4ccccc4F)CC3)C2=O)cc1 (centres undefined) | 7.4 | -28.9 | -5.2 | -8.8 | -7.4 | -28.7
CC(=O)Nc1cccc(-c2cc(NC=O)c3ncc(-c4cccc(C(C)=O)c4)n3c2)c1 | nt | 25.7 | 7.3 | nt | nt | nt
CCCCSc1cnn(-c2ccccc2)c(=O)c1SCCCC | 2.0 | 11.6 | 5.0 | 29.6* | -20.5 | -25.0
CN1C[C@H]2CON(C)[C@H]2C[C@H]1c1cccc(N2CCOCC2)c1 | nt | -14.9 | 1.7 | nt | nt | nt
CCn1cnc2cc(NCc3ccc(N(C)C)cc3)ccc21 | 17.3 | -30.8 | 1.6 | -13.2 | -10.4 | -13.2
NC(=O)C12NC(Cc3ccccc31)c1ccccc12 (centres undefined) | nt | -15.8 | 1.7 | nt | nt | nt
Cc1ccc(NC(=O)CCC(=O)OCC(=O)c2ccc(Oc3ccc([N+](=O)[O-])cc3)cc2)c(C)c1 | 22.7 | 28.8 | 5.0 | 15.9 | 1.7 | -4.0
CN(CCOC(=O)/C=C/c1ccccc1)C(C)(C)C | 5.9 | 0.3 | 2.4 | -7.5 | -3.7 | -1.5
CCc1ccc(S(=O)(=O)NCCc2csc(-c3ccccc3)n2)s1 | 40.8* | 34.0 | 7.4 | -0.7 | 4.5 | 45.4
COc1ccc([N+](=O)[O-])c(S(=O)(=O)c2ccccc2)n1 | 19.0 | -10.5 | -0.1 | 26.3 | 19.6* | 29.7
CCOCCOc1cccc(C(=O)NC(C)c2ccc3ccccc3c2)c1 (centres undefined) | 12.7 | 21.2 | 0.6 | -14.3 | -9.7 | -32.8
O=C(CCN1CCC(c2ccccc2)C1)c1ccccc1 (centres undefined) | 7.6 | nt | nt | -1.7 | -10.3 | -7.2
SMILES | OX1R antag-1 | TAAR1 antag | TAAR1 agonist | CHO parental Ca | GPR7 antagonist | OX1R antag-2
CC1(c2ccccc2)NC(=O)N(CC(=O)NCCN2C(=O)S/C(=C\c3cccnc3)C2=O)C1=O (centres undefined) | nt | -5.7 | 11.2 | nt | nt | nt
Cc1ccnc(Sc2ccc([N+](=O)[O-])cc2[N+](=O)[O-])n1 | 67.5* | 6.5 | 0.8 | -0.4 | -11.2 | -8.6
Cc1ccc(NC(=O)N2CCCC2C(=O)Nc2ccc3c(c2)OCCO3)cc1 (centres undefined) | -2.8 | 12.2 | -3.5 | -7.3 | -2.0 | -16.4
O=C(OCn1ncc(Br)c(Br)c1=O)c1ccccc1Cl | 35.0 | nt | nt | -2.7 | 20.1 | 1.9
Cc1cccc(OCCn2cc(/C=N/NC(=O)c3ccncc3)c3ccccc32)c1 | 16.5 | 19.8 | 4.7 | -19.6 | 12.6 | -24.6
O=C(O)C(Cc1ccccc1)N1C(=O)/C(=C/c2ccccc2)SC1=S (centres undefined) | 14.2 | -2.1 | 2.6 | -2.2 | -12.0 | -4.0
CCN1/C(=C\C(=S)Nc2ccccc2)Sc2ccccc21 | 9.6 | 2.3 | 0.1 | -9.4 | 9.8 | -26.5
COC(=O)c1ccc(/C=N/OCC(=O)NCCc2ccc(OC)c(OC)c2)cc1 | 45.0* | -7.6 | 19.8 | -14.2 | -4.0 | 1.6
CCCCCCn1c(=O)c(-c2ccccc2)c(O)c2ccccc21 | 14.3 | -6.3 | -2.3 | -18.2 | -10.7 | -23.2
Cc1ccc(NC(=O)OCCN(C)C(=O)Nc2ccc(C)cc2C)c(C)c1 | nt | -34.5 | -1.3 | nt | nt | nt
C=CC[C@@H](CC(=O)N[C@@H](CO)Cc1ccccc1)C(=O)N[C@H](COC(=O)[C@H](CC=C)CC(=O)OC(C)(C)C)Cc1c[nH]c2ccccc12 | 9.8 | 51.9* | 12.8 | 2.3 | nt | 47.1
CC1(c2nnnn2Cc2ccccc2)CCC(=O)N1CCc1ccccc1F (centres undefined) | nt | -1.9 | 5.5 | nt | nt | nt
COc1ccc(NC(=O)CC2SC(=NCC3CCCO3)NC2=O)c([N+](=O)[O-])c1 (centres undefined) | 49.6* | -13.5 | 2.6 | -1.8 | -20.9 | -20.9
O=C1CSc2ccc(C(=O)Nc3cccc(S(=O)(=O)Nc4ccc(Br)cc4)c3)cc2N1 | 15.1 | -1.1 | 5.0 | 33.9* | 18.1 | -2.7
CCOC(=O)CC(NC(=O)Cn1nnc(-c2ccccc2Cl)n1)c1ccc(OC)cc1 (centres undefined) | 9.7 | -2.8 | 45.8* | -18.5 | 19.6* | -9.5
COc1cc(/C=C2/SC(=S)N(CC3CCCO3)C2=O)ccc1O (centres undefined) | 10.6 | 42.2 | 41.7* | 23.7 | 6.2 | 18.5
Cc1ccc(C(=O)NCC(=O)NCC(=O)OCc2ccc(Oc3ccc([N+](=O)[O-])cc3)cc2)cc1 | 49.2 | 38.9 | 4.8 | 45.8* | 1.7 | 59.3*
Cc1ccc(S(=O)(=O)CCC(=O)OCC(=O)NC(N)=O)cc1 | 10.9 | -20.0 | 1.1 | -6.8 | -9.9 | 3.9
O=C(COC(=O)c1ccc[nH]c1=O)NC1CC1 | 0.7 | -8.1 | 0.2 | 3.0 | nt | -12.0
Fc1ccc2[nH]c3c(N4CCc5ccccc5C4)ncnc3c2c1 | 56.4* | 42.4 | 6.0 | 65.0* | 10.8 | 11.0
Cc1nc(Cl)c(C(=O)NC(=O)Nc2cccc(C(F)(F)F)c2)c(C)c1[N+](=O)[O-] | 40.6 | 29.0 | 42.3* | 18.6 | -12.6 | 7.3
O=C(O)c1ccc(NC(=O)c2cn(-c3ccccc3)nc2-c2ccc(F)cc2)cc1 | 15.5 | 59.5* | 5.3 | -8.4 | -10.1 | -5.5
Cc1cc(O)cc(=O)n1-c1cccc(Br)c1 | nt | -20.0 | 0.8 | nt | nt | nt
C#Cc1cccc(Nc2nc(NCCOC)nc3ccsc23)c1 | nt | 56.7* | 8.5 | nt | nt | nt
COc1cc(/C=N/NC(=O)c2ccc(F)cc2)ccc1OC(=O)c1ccco1 | 5.2 | 1.7 | 2.5 | -13.8 | 5.1 | -15.3
